From ChEMBL document CHEMBL1250448, “Inhibitor hijacking of Akt activation” (Nat Chem Biol, 2009)
Active and inactive are the calls of the source. No cut-off for these calls is given here.

How the values were obtained:
[1] = target: T1, RAC-alpha serine/threonine-protein kinase (Homo sapiens, UniProt P31749); assay: Inhibition of wild type AKT1 expressed in HEK293 cells assessed as reduction of IGF1-induced GSK3-beta Ser9 phosphorylation treated 20 mins before IGF1 stimulation by immunoblotting; assay type: cell-based
Outline: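 Untransfected HEK293 cells carrying endogenous Akt were serum-starved overnight. They were treated with compound for 20 min, then stimulated with 50 ng/ml IGF-1 for 10 min. DMSO stocks were diluted 1:1000. Lysates in Tris pH 7.5/Triton buffer with phosphatase inhibitors were immunoblotted for GSK3β Ser9 and Akt Thr308/Ser473 phosphorylation, read by ECL.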

[2] = target: T1, RAC-alpha serine/threonine-protein kinase; assay: Induction of AKT1 Ser473 phosphorylation expressed in IGF1-stimulated HEK293 cells treated 20 mins before IGF1 stimulation by immunoblotting; assay type: cell-based
Outline: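 HEK293 cells (not transfected), serum-starved overnight, then given inhibitor for 20 min before 50 ng/ml IGF-1 for a further 10 min. Cells detached in ice-cold Ca/Mg-free PBS with 0.04% EDTA and lysed in Tris pH 7.5 Triton buffer with protease/phosphatase inhibitors. Lysates cleared at 14000 g, protein equalised by Bradford, and pThr308, pSer473 and GSK3β pSer9 read by immunoblot with ECL.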

[3] = system: Tyrosine-protein kinase ABL1 (Homo sapiens), P00519 [Y253F]; assay: Inhibition of ABL1 Y253F mutant at 1 uM in presence of 10 uM ATP by Select Screen kinase assay relative to untreated control
Outline: (§1)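 Single-point screen at 1 μM against a panel of 220 purified kinases, run by Invitrogen staff as a SelectScreen profiling service. Read-out is percent inhibition of kinase activity.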

[4] = target: Serine/threonine-protein kinase MARK1 (Homo sapiens) (UniProt Q9P0L2); assay: Inhibition of MARK1 at 1 uM in presence of 10 uM ATP by Select Screen kinase assay relative to untreated control
[5] = target: Serine/threonine-protein kinase 3 (Homo sapiens) (UniProt Q13188); assay: Inhibition of STK3 at 1 uM in presence of 10 uM ATP by Select Screen kinase assay relative to untreated control
[6] = target: Protein kinase C beta type (Homo sapiens) (UniProt P05771); assay: Inhibition of PRKCB1 at 1 uM in presence of 10 uM ATP by Select Screen kinase assay relative to untreated control
[7] = target: Serine/threonine-protein kinase pim-2 (Homo sapiens) (UniProt Q9P1W9); assay: Inhibition of PIM2 at 1 uM in presence of 10 uM ATP by Select Screen kinase assay relative to untreated control
[8] = target: Calcium/calmodulin-dependent protein kinase type II subunit delta (Homo sapiens) (UniProt Q13557); assay: Inhibition of CAMK2D at 1 uM in presence of 10 uM ATP by Select Screen kinase assay relative to untreated control; outline: as §1
[9] = target: Serine/threonine-protein kinase D1 (Homo sapiens) (UniProt Q15139); assay: Inhibition of PRKD1 at 1 uM in presence of 10 uM ATP by Select Screen kinase assay relative to untreated control
[10] = target: Protein kinase C theta type (Homo sapiens) (UniProt Q04759); assay: Inhibition of PRKCQ at 1 uM in presence of 10 uM ATP by Select Screen kinase assay relative to untreated control
[11] = target: Ribosomal protein S6 kinase alpha-1 (Homo sapiens) (UniProt Q15418); assay: Inhibition of RPS6KA1 at 1 uM in presence of 100 uM ATP by Select Screen kinase assay relative to untreated control
[12] = target: Ribosomal protein S6 kinase alpha-6 (Homo sapiens) (UniProt Q9UK32); assay: Inhibition of RPS6KA6 at 1 uM in presence of 10 uM ATP by Select Screen kinase assay relative to untreated control
Outline: (§2)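 Commercial SelectScreen profiling panel of 220 purified kinases. Each kinase was tested at a single inhibitor concentration of 1 μM, and activity was expressed as percent inhibition.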

[13] = target: Glycogen synthase kinase-3 alpha (Homo sapiens) (UniProt P49840); assay: Inhibition of GSK3A at 1 uM in presence of 10 uM ATP by Select Screen kinase assay relative to untreated control
Outline: (§3)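 Part of a 220-kinase panel of purified kinases, each tested with compound at 1 μM. Percent inhibition was measured in the Invitrogen SelectScreen profiling assay.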

[14] = target: Serine/threonine-protein kinase Sgk1 (Homo sapiens) (UniProt O00141); assay: Inhibition of SGK at 1 uM in presence of 10 uM ATP by Select Screen kinase assay relative to untreated control
[15] = target: Serine/threonine-protein kinase D3 (Homo sapiens) (UniProt O94806); assay: Inhibition of PRKCN at 1 uM in presence of 10 uM ATP by Select Screen kinase assay relative to untreated control
[16] = target: Vascular endothelial growth factor receptor 2 (Homo sapiens) (UniProt P35968); assay: Inhibition of KDR at 1 uM in presence of 10 uM ATP by Select Screen kinase assay relative to untreated control
Outline: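 Single-concentration profiling at 1 μM against a panel of 220 purified kinases, run as an outsourced SelectScreen kinase profiling service. Activity is expressed as percent inhibition.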

[17] = target: Dual specificity tyrosine-phosphorylation-regulated kinase 1B (Homo sapiens) (UniProt Q9Y463); assay: Inhibition of DYRK1B at 1 uM in presence of 10 uM ATP by Select Screen kinase assay relative to untreated control; outline: as §3
[18] = target: Ribosomal protein S6 kinase beta-1 (Homo sapiens, UniProt P23443); assay: Inhibition of RPS6KB1 at 1 uM in presence of 10 uM ATP by Select Screen kinase assay relative to untreated control
[19] = target: cAMP-dependent protein kinase catalytic subunit alpha (Homo sapiens) (UniProt P17612); assay: Inhibition of PRKACA (PKA) at 1 uM in presence of 10 uM ATP by Select Screen kinase assay relative to untreated control
[20] = target: Muscle, skeletal receptor tyrosine-protein kinase (Homo sapiens) (UniProt O15146); assay: Inhibition of MUSK at 1 uM in presence of 100 uM ATP by Select Screen kinase assay relative to untreated control
[21] = target: Ribosomal protein S6 kinase alpha-4 (Homo sapiens) (UniProt O75676); assay: Inhibition of RPS6KA4 at 1 uM in presence of 10 uM ATP by Select Screen kinase assay relative to untreated control
[22] = target: Serine/threonine-protein kinase 4 (Homo sapiens) (UniProt Q13043); assay: Inhibition of STK4 at 1 uM in presence of 10 uM ATP by Select Screen kinase assay relative to untreated control; outline: as §2
[23] = target: 3-phosphoinositide-dependent protein kinase 1 (Homo sapiens) (UniProt O15530); assay: Inhibition of PDK1 at 1 uM in presence of 10 uM ATP by Select Screen kinase assay relative to untreated control; outline: as §2
[24] = target: Protein kinase C delta type (Homo sapiens) (UniProt Q05655); assay: Inhibition of PRKCD at 1 uM in presence of 10 uM ATP by Select Screen kinase assay relative to untreated control
Outline: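 Profiling panel of 220 purified kinases (SelectScreen), each compound tested at 1 μM. Read-out is percent inhibition of kinase activity.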

T1 sequence (P31749 whole entry): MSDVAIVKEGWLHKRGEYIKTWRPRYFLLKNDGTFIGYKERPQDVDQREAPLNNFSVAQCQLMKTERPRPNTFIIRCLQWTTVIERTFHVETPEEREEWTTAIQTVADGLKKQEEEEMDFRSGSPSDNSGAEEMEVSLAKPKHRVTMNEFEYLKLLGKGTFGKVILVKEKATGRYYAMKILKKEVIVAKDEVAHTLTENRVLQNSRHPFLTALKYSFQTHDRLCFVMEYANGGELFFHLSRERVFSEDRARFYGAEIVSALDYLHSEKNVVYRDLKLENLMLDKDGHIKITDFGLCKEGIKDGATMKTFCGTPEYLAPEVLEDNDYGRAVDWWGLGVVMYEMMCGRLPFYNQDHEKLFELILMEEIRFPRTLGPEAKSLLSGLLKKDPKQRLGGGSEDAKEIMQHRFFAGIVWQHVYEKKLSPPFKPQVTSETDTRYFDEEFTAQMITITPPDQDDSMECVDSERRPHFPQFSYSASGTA
Chain of Dual specificity tyrosine-phosphorylation-regulated kinase 1B (Homo sapiens) (Q9Y463 whole entry, looked up): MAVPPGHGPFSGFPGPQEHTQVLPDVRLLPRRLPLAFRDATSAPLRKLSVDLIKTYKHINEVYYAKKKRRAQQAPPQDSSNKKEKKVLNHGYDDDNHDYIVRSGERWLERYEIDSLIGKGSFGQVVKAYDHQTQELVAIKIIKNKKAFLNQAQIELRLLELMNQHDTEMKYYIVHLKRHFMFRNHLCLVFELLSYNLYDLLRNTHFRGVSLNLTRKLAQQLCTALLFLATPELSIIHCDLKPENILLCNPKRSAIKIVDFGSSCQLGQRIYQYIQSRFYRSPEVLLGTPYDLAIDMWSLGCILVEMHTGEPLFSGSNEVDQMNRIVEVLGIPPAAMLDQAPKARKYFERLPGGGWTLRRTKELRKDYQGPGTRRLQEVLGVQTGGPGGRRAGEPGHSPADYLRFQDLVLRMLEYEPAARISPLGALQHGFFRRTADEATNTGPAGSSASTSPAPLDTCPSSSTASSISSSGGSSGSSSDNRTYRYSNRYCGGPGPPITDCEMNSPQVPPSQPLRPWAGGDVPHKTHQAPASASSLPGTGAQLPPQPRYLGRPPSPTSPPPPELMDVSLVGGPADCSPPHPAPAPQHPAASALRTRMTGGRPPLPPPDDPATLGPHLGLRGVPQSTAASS
Chain of Protein kinase C beta type (Homo sapiens) (P05771 2-671 limits assumed): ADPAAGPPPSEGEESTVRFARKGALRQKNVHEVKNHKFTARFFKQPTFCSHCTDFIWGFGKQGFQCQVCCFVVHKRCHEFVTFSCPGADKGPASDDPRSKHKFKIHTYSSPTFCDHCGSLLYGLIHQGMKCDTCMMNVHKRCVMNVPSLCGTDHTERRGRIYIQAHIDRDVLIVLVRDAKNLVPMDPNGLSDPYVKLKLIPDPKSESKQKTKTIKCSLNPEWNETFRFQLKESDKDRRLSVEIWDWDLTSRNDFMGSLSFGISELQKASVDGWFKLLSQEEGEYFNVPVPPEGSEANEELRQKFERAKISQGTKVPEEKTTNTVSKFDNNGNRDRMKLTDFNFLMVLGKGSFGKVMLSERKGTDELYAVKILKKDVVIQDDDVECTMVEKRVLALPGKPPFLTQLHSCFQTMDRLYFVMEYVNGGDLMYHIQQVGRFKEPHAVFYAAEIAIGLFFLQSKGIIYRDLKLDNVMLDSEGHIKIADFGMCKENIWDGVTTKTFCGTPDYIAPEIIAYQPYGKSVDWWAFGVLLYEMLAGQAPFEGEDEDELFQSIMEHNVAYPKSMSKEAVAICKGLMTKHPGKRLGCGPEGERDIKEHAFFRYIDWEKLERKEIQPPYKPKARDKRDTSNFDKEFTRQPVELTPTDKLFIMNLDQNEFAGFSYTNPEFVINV
Chain of Calcium/calmodulin-dependent protein kinase type II subunit delta (Homo sapiens) (Q13557 whole entry): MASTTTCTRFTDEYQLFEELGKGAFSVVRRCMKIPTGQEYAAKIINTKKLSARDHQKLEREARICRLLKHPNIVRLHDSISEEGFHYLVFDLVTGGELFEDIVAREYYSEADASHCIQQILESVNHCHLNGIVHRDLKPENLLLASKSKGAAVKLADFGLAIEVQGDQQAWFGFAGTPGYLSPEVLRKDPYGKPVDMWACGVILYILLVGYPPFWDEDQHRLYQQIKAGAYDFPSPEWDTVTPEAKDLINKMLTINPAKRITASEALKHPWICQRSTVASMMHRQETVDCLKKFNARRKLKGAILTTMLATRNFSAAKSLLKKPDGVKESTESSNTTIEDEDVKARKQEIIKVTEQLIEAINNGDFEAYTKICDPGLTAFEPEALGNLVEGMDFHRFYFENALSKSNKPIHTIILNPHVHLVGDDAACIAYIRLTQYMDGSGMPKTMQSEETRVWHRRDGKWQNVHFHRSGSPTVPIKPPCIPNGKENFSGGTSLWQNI
Chain of Serine/threonine-protein kinase pim-2 (Homo sapiens) (Q9P1W9 whole entry, looked up): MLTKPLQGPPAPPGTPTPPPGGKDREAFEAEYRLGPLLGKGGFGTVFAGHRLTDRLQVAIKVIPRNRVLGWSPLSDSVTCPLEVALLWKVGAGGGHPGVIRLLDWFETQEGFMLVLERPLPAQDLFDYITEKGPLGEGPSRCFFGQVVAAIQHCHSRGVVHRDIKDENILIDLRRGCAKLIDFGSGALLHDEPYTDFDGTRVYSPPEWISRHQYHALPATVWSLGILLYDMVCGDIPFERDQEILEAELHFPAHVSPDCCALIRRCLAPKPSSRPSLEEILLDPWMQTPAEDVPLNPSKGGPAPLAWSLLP
Chain of Serine/threonine-protein kinase 3 (Homo sapiens) (Q13188 whole entry): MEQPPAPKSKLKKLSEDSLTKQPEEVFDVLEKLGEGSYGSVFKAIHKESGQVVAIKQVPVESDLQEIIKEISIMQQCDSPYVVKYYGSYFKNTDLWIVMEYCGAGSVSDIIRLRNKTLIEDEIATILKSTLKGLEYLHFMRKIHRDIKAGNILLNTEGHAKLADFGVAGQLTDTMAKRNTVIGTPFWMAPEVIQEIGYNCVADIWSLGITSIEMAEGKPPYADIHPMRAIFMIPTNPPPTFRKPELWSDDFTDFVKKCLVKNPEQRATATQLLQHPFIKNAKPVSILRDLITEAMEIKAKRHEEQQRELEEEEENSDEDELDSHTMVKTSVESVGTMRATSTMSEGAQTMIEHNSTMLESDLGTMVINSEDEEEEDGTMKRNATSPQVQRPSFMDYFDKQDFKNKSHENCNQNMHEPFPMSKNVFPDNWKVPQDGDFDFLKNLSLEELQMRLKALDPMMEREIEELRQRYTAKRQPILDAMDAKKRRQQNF
Chain of Ribosomal protein S6 kinase beta-1 (P23443 whole entry, looked up): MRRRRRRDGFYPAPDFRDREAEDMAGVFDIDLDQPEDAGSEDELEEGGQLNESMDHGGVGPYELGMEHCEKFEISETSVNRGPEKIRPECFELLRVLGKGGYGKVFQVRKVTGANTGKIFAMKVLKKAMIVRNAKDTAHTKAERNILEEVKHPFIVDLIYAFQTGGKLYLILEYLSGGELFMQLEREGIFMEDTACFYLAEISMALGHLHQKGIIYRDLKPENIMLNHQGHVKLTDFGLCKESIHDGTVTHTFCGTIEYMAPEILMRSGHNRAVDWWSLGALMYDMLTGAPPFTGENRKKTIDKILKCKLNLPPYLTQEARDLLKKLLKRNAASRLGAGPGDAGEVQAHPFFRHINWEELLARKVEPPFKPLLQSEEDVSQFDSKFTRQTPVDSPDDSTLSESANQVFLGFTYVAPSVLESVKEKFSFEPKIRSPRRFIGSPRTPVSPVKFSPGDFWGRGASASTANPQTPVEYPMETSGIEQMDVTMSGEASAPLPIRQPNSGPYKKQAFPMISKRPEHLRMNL
Chain of Muscle, skeletal receptor tyrosine-protein kinase (Homo sapiens) (O15146 whole entry): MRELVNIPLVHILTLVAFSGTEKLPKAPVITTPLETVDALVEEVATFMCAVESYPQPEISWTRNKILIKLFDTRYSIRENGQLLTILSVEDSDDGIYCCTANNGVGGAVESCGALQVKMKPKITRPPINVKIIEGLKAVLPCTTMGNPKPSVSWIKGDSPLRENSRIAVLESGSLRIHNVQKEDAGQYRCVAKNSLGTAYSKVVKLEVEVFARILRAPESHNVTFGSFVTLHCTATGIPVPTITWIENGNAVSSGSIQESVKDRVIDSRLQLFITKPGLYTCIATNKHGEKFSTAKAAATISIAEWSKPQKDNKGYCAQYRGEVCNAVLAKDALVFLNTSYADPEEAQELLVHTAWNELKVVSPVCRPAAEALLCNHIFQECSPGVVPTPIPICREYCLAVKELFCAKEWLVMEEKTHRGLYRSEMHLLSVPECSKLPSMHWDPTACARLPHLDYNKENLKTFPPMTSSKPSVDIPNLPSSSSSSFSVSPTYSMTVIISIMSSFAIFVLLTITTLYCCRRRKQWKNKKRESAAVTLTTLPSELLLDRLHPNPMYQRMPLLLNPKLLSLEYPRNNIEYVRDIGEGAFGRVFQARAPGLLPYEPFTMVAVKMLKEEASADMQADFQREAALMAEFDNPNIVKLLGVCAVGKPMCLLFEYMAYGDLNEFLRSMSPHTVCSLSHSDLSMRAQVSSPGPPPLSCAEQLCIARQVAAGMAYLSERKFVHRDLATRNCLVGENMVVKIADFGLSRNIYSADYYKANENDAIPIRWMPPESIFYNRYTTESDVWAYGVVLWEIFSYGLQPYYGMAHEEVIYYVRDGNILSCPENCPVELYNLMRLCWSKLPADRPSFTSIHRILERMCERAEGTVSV
Chain of Glycogen synthase kinase-3 alpha (Homo sapiens) (P49840 2-483 limits assumed): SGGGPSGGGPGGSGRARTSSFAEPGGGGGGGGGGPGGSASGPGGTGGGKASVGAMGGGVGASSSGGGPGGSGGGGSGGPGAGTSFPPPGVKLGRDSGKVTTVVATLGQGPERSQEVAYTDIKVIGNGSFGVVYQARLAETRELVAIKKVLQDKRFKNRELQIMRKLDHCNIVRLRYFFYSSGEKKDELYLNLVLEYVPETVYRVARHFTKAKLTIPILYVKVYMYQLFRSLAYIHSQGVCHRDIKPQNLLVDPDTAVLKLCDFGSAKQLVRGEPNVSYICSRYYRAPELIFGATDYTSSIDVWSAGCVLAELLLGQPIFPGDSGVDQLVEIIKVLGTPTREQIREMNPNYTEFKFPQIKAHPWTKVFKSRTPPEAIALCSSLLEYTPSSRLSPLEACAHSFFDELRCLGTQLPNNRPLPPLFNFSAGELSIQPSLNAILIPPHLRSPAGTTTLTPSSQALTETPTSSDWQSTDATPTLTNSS

Structure (SMILES) | inhibition [1] | Activity [2] | inhibition [3] [%] | inhibition [4] [%] | inhibition [5] [%] | inhibition [6] [%] | inhibition [7] [%] | inhibition [8] [%] | inhibition [9] [%] | inhibition [10] [%] | inhibition [11] [%] | inhibition [12] [%] | inhibition [13] [%] | inhibition [14] [%] | inhibition [15] [%] | inhibition [16] [%] | inhibition [17] [%] | inhibition [18] [%] | inhibition [19] [%] | inhibition [20] [%] | further results
CCCc1cc(-c2cncc(OC[C@@H](N)Cc3c[nH]c4ccccc34)c2)cc2c(C)n[nH]c12 | inactive | inactive |  |  |  |  |  |  |  |  |  |  |  |  |  |  |  |  |  |  | 
COc1ccccc1N1CCN(c2ncnc3[nH]nc(Br)c23)CC1 |  |  | 12 | 23 | 9 | 35 | -1 | 11 | 5 | 15 | 63 | 28 | 80 | 13 | 18 | 52 | 43 | 80 | 48 | 19 | inhibition [21]: 90%; inhibition [22]: 19%; inhibition [23]: 12%; inhibition [24]: -5%
Cc1n[nH]c2ccc(-c3cncc(OC[C@@H](N)Cc4c[nH]c5ccccc45)c3)cc12 | Active | Active |  |  |  |  |  |  |  |  |  |  |  |  |  |  |  |  |  |  | 
O=C(NCCCNc1nc(Nc2cccc(NC(=O)N3CCCC3)c2)ncc1I)c1cccs1 |  |  | 36 | 95 | 21 | 28 | 1 | 85 | 71 | 38 | 42 | 58 | 69 | 53 | 83 | 79 | 26 | 29 | 28 | 76 | inhibition [21]: 75%; inhibition [22]: 36%; inhibition [23]: 89%; inhibition [24]: 24%
